Assay results as given in ChEMBL document CHEMBL4261487, “Small structural changes of the imidazopyridine diacylglycerol acyltransferase 2 (DGAT2) inhibitors produce an improved safety profile” (Medchemcomm, 2017).
In brackets after ≈: the same amount, converted by molar mass. Blank lines part the entries; values can stand above or below the compound they belong to.

What was measured:
Canis familiaris [1] = assay: In vivo inhibition of DGAT2 in beagle dog assessed as coverage of in vitro IC50 for dog DGAT2 at 3 mg/kg, po qd administered for 1 month; assay type: functional, Canis lupus familiaris; set-up: scale not given: the % may be the effect or the level left
How it was run: (§1)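 Beagle dogs, once-daily oral dosing for 14 days or 1 month; systemic exposure with sexes combined; coverage is the average % above dog DGAT2 IC50 at steady state over the 24 h dosing interval.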

Canis familiaris [2] = assay: Toxicity in beagle dog at 3 to 30 mg/kg, po qd administered for 1 month; assay type: organism-based, Canis lupus familiaris; details: in vivo
[3] = Ratio of Cmax in telemetered beagle dog at 25 mg/kg administered via oral gavage measured over 24 hrs to IC50 for in vitro inhibition of dog DGAT2; assay type: organism-based, Canis lupus familiaris; details: in vivo
How it was run: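 Telemetered Beagle dogs given single oral doses (5, 25 and 50 mg kg–1), with systolic and diastolic blood pressure and heart rate monitored after dosing. Cmax is related to the dog DGAT2 enzymatic IC50, which is the geometric mean of at least three replicates.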

[4] = Half life in beagle dog at 1 mg/kg, iv; assay type: ADME, organism-based, Canis lupus familiaris; details: in vivo
[5] = Thermodynamic solubility of the compound at pH 6.5; assay type: physicochemical; details: buffer, read-out: Therm_solubility
[6] = Ratio of Cmax in beagle dog at 30 mg/kg, po qd administered for 1 month to IC50 for in vitro inhibition of dog DGAT2; assay type: organism-based, Canis lupus familiaris; details: in vivo
How it was run: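 One-month toxicity study in Beagle dogs with N = 2/sex/dose. Plasma exposure at each dose level was referenced to the dog DGAT2 enzymatic IC50, reported as the geometric mean of at least three replicates.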

Canis familiaris [7] = assay: Unbound AUC in beagle dog at 30 mg/kg, po qd administered for 1 month; assay type: ADME, organism-based, Canis lupus familiaris; details: in vivo
How it was run: (§2)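 Beagle dogs were dosed orally once daily in a 14-day exploratory study or 1-month toxicity studies. Steady-state systemic exposure over the 24 h dosing interval is reported as the mean of male and female values combined.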

[8] = biological target: T1, Diacylglycerol O-acyltransferase 2 (Canis lupus familiaris, UniProt A0A8I3NDW2); assay: Inhibition of dog DGAT2
T1 sequence (A0A8I3NDW2 whole entry): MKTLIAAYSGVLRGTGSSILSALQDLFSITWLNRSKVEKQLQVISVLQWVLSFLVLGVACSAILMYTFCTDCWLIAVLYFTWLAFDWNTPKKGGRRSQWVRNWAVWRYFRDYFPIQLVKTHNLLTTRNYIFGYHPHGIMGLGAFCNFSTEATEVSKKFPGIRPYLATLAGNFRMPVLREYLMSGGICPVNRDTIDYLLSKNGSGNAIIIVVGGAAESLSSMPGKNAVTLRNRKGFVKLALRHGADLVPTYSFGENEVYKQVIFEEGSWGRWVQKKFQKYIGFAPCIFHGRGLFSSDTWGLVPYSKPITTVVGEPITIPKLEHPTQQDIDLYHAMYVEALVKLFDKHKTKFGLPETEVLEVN

Canis familiaris [9] = assay: Toxicity in telemetered beagle dog assessed as increase in heart rate at 25 mg/kg administered via oral gavage measured during 4 hrs of post dosing; assay type: organism-based, Canis lupus familiaris; details: in vivo
[10] = Apparent permeability of the compound at pH 7.4; assay type: ADME; details: not told
Cytochrome P450 3A4 = Cytochrome P450 3A4 (Homo sapiens, UniProt P08684); assay: Drug metabolism in human liver microsomes assessed as fraction of CYP3A4-mediated oxidative metabolism preincubated for 5 mins followed by addition of NADPH regenerating system and measured after 2.5 to 60 mins; assay type: ADME
How it was run: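 Fractions of metabolism attributed to CYP oxidation and UGT glucuronidation were derived from human liver microsomal incubations. For the glucuronidation arm, microsomes were supplemented with the UGT cofactor UDP-glucuronic acid.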

Canis familiaris [11] = assay: Toxicity in telemetered beagle dog assessed as increase in systolic pressure at 50 mg/kg administered via oral gavage measured during 4 hrs of post dosing; assay type: organism-based, Canis lupus familiaris; details: in vivo
Rattus norvegicus [12] = assay: Unbound AUC in Wistar Han IGS rat at 100 mg/kg, po qd administered for 14 days; assay type: ADME, organism-based; details: in vivo, 336 h
How it was run: (§3)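 Wistar Han rats were dosed orally once daily for 14 days (exploratory, 5/sex/dose) or 1 month (toxicity, 10/sex/dose). Toxicokinetic satellite animals (3–4/sex/dose) were used, and steady-state systemic exposure is given as the mean of male and female values combined.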

Rattus norvegicus [13] = assay: Unbound Cmax in Wistar Han IGS rat at 30 mg/kg, po qd administered for 1 month; assay type: ADME, organism-based; details: in vivo; how it was run: as §3
Rattus norvegicus [14] = assay: Toxicity in Wistar Han IGS rat assessed as gastric smooth muscle degeneration at 500 mg/kg, po qd administered for 14 days; assay type: organism-based; details: in vivo, 336 h
How it was run: (§4)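 Wistar Han rats, daily oral dosing for 14 days (5/sex/dose) or 1 month (10/sex/dose); microscopic findings reported as incidence by sex, plus organ weights.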

Canis familiaris [15] = assay: Unbound Cmax in beagle dog […] at 75 mg/kg, po qd administered for 14 days; assay type: ADME, organism-based, Canis lupus familiaris; details: in vivo, 336 h
How it was run: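 Exploratory 14-day dog toxicity study with daily oral dosing. Toxicokinetic exposure is reported as the mean with male and female systemic values combined.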

Rattus norvegicus [16] = assay: Toxicity in Wistar Han IGS rat at 30 mg/kg, po qd administered for 1 month; assay type: organism-based; details: in vivo; how it was run: as §4
Canis familiaris [17] = assay: Toxicity in beagle dog assessed as increase in heart rate at 50 to 150 mg/kg, po qd administered for 1 month; assay type: organism-based, Canis lupus familiaris; details: in vivo
Canis familiaris [18] = assay: Unbound Cmax in beagle dog at 5 mg/kg, po qd administered for 1 month; assay type: ADME, organism-based, Canis lupus familiaris; details: in vivo
How it was run: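 One-month dog toxicity study with once-daily oral dosing. Toxicity groups were 2/sex/dose, and unbound peak exposure was taken from toxicokinetic sampling.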

Rattus norvegicus [19] = assay: In vivo inhibition of DGAT2 in Wistar Han IGS rat assessed as coverage of in vitro IC50 for rat DGAT2 at 500 mg/kg, po qd administered for 14 days; assay type: functional; set-up: scale not given: the % may be the effect or the level left
How it was run: (§5)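 Wistar Han rats, once-daily oral dosing for 14 days (exploratory, 5/sex/dose) or 1 month (10/sex/dose); toxicokinetics in 3–4/sex/dose with sexes combined; coverage is the average % above rat DGAT2 IC50 at steady state over the 24 h dosing interval.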

Canis familiaris [20] = assay: Unbound AUC in beagle dog at 2 mg/kg, po qd administered for 1 month; assay type: ADME, organism-based, Canis lupus familiaris; details: in vivo; how it was run: as §2
Rattus norvegicus [21] = assay: Toxicity in Wistar Han IGS rat at 100 mg/kg, po qd administered for 14 days; assay type: organism-based; details: in vivo, 336 h; how it was run: as §4
Canis familiaris [22] = assay: In vivo inhibition of DGAT2 in beagle dog assessed as coverage of in vitro IC50 for dog DGAT2 at 100 to 150 mg/kg, po qd administered for 1 month; assay type: functional, Canis lupus familiaris; set-up: scale not given: the % may be the effect or the level left; how it was run: as §1
Canis familiaris [23] = assay: Unbound Cmax in beagle dog at 2 mg/kg, po qd administered for 1 month; assay type: ADME, organism-based, Canis lupus familiaris; details: in vivo; how it was run: as §2
Canis familiaris [24] = assay: In vivo inhibition of DGAT2 in beagle dog assessed as coverage of in vitro IC50 for dog DGAT2 at 300 mg/kg, po qd administered for 14 days; assay type: functional, Canis lupus familiaris; set-up: scale not given: the % may be the effect or the level left; how it was run: as §1
Canis familiaris [25] = assay: Toxicity in beagle dog assessed as renal tubular regeneration at 300 mg/kg, po qd administered for 14 days; assay type: organism-based, Canis lupus familiaris; details: in vivo, 336 h
Canis familiaris [26] = assay: Unbound Cmax in telemetered beagle dog at 75 mg/kg administered via oral gavage measured over 24 hrs; assay type: ADME, organism-based, Canis lupus familiaris; details: in vivo
How it was run: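 Telemetered Beagle dogs given oral doses, with blood pressure and heart rate monitored after dosing alongside plasma exposure.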

Canis familiaris [27] = assay: Toxicity in telemetered beagle dog assessed as increase in diastolic pressure at 75 mg/kg administered via oral gavage measured over 24 hrs; assay type: organism-based, Canis lupus familiaris; details: in vivo
Rattus norvegicus [28] = assay: In vivo inhibition of DGAT2 in Wistar Han IGS rat assessed as coverage of in vitro IC50 for rat DGAT2 at 60 mg/kg, po qd administered for 1 month; assay type: functional; set-up: scale not given: the % may be the effect or the level left; how it was run: as §5
Canis familiaris [29] = assay: Toxicity in beagle dog assessed as unscheduled death at 300 mg/kg, po qd administered for 14 days; assay type: organism-based, Canis lupus familiaris; details: in vivo, 336 h

Sequence of Cytochrome P450 3A4 (P08684 whole entry): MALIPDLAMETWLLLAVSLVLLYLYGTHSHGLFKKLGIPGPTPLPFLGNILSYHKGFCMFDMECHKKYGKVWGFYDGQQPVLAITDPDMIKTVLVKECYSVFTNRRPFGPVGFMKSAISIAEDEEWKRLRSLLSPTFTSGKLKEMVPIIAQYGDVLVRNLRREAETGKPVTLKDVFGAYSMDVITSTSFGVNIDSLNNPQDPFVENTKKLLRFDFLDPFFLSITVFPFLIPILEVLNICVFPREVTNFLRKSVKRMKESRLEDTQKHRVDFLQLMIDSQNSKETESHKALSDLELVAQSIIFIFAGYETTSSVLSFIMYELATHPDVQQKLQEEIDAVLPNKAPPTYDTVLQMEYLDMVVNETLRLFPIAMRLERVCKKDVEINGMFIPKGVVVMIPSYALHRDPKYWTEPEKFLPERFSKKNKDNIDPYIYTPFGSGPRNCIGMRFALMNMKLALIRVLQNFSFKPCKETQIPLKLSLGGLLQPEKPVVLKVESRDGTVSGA

half-life [4]: 3.2 h
solubility thermodynamic [5]: 285 µg/mL (≈ 666 µM)
Ratio [6]: 92
fAUC (Canis familiaris [7]): 9530 ng·h/mL
IC50 [8]: 41 nM
Papp [10]: 13.1 ×10⁻⁶ cm/s
Ratio (Cytochrome P450 3A4): 0.61
SMILES: C[C@@H](c1nc2ccc(N3CCC[C@@H](C(=O)N4CCCC4)C3)nc2[nH]1)n1cc(Cl)cn1
Activity (Canis familiaris [1]): 65%
Activity (Canis familiaris [2]): Non-Toxic
Ratio [3]: 52
Activity (Canis familiaris [9]): 10 bpm
Activity (Canis familiaris [11]): 5 mmHg

SMILES: CS(=O)(=O)O.O=C([C@@H]1CCCN(c2ccc3nc(C4(n5cc(Cl)cn5)CC4)[nH]c3n2)C1)N1CCCC1
fAUC (Rattus norvegicus [12]): 25600 ng·h/mL
fCmax (Rattus norvegicus [13]): 2020 nM
Activity (Rattus norvegicus [14]): Toxic
fCmax (Canis familiaris [15]): 6.54 µM
Activity (Rattus norvegicus [16]): Non-Toxic
Activity (Canis familiaris [17]): Toxic
fCmax (Canis familiaris [18]): 1010 nM
Activity (Rattus norvegicus [19]): >99%
fAUC (Canis familiaris [20]): 238 ng·h/mL
Activity (Rattus norvegicus [21]): Non-Toxic
Activity (Canis familiaris [22]): >99%
fCmax (Canis familiaris [23]): 305 nM
Activity (Canis familiaris [24]): >99%
Activity (Canis familiaris [25]): Toxic
fCmax (Canis familiaris [26]): 7.51 µM
Activity (Canis familiaris [27]): 6 mmHg
Activity (Rattus norvegicus [28]): 98%
Activity (Canis familiaris [29]): Toxic
